Source: ChEMBL document CHEMBL1130321, “Synthesis and in vitro activity of 3 beta-substituted-3 alpha-hydroxypregnan-20-ones: allosteric modulators of the GABAA receptor” (J Med Chem, 1997)

Assays:
Rattus norvegicus [1] = species: Rattus norvegicus; assay: Percent of maximal extent of inhibition was calculated by fitting [35S]TBPS inhibition data to a sigmoid function (rat brain cortical P2 membranes).; type: functional
How it was run: (§1)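 Rat cortical P2 membranes washed in 200 mM NaCl/50 mM Na-K phosphate pH 7.4. Incubated with 2 nM [35S]TBPS, 5 µM GABA and compound at nine concentrations from 1 nM to 10 µM final (DMSO 0.5% final), 90 min at room temperature. Nonspecific binding was defined with 2 µM unlabeled TBPS. Read-out was filtration and scintillation counting. IC50 and Imax came from partial or full inhibition fits chosen by F-test. Values are mean ± SEM of 3-9 experiments.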

[2] = molecular target: GABA-A receptor; anion channel; assay: Allosteric modulation of [35S]TBPS binding to Gamma-aminobutyric acid A receptor in rat brain cortical P2 membranes (inhibits binding with two components); type: cell membranes, Membrane; how it was run: as §1
[3] = molecular target: GABA-A receptor; anion channel; assay: Ability to allosterically modulate the binding of [35S]TBPS to gamma-aminobutyric-acid A receptor in rat brain cortical P2 membranes.; type: cell membranes, Membrane; how it was run: as §1
Rattus norvegicus [4] = species: Rattus norvegicus; assay: Percent of maximal extent of inhibition was calculated by fitting [35S]TBPS inhibition data to a sigmoid function (rat brain cortical P2 membranes) at 10 uM concentration; type: functional
How it was run: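 Rat cortical P2 membranes washed in 200 mM NaCl/50 mM Na-K phosphate, pH 7.4. Incubated 90 min at room temperature with 2 nM [35S]TBPS, 5 μM GABA and steroid in DMSO (0.5% final). Nonspecific binding defined with 2 μM unlabeled TBPS. Filtration, scintillation counting. Partial or full inhibition model chosen by F-test.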

CC(=O)[C@H]1CC[C@H]2[C@@H]3CC[C@@H]4C[C@H](O)CC[C@]4(C)[C@H]3CC[C@]12C [ELTANOLONE]
Imax (Rattus norvegicus [1]): 65% | IC50 [2]: 44 nM

CSC[C@@]1(O)CC[C@@]2(C)[C@@H](CC[C@@H]3[C@@H]2CC[C@]2(C)[C@@H](C(C)=O)CC[C@@H]32)C1
IC50 [3]: > 10000 nM | Imax (Rattus norvegicus [4]): 46%
